# High-throughput results from PubChem.
# The list is not random: actives were taken first. Their share in the collection is about 2%.
# dFosB act-1: enhances mouse delta FosB homodimer DNA binding. purified delta FosB, TAMRA-CDK5 oligo fluorescence polarization; percent of positive-control signal above neutral wells. 0.99% of 340,000 active. activation, % at 25 µM. P13346. AID 493131;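 active means mean activation above about 17%, with every replicate also reaching it, limit read from the data, passing the limit was not always enough; inconclusive means only one of the two conditions met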
# CAL PDZ FP-1: human CAL PDZ-peptide interaction inhibition | Q9HD26 | purified CAL PDZ, TMR-peptide fluorescence polarization, 1 h | inhibition, % at 20 µM | 0.02% of 330,000 active | AID 504414;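 active means highest replicate inhibition of at least 40%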;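 further: plate controls were DMSO neutral control wells for no effect and unlabeled competitor peptide control wells for full effect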
#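 Test system: tagged CAL PDZ domain / Buffer or medium: sodium phosphate/NaCl buffer pH 7.4 with TCEP, IgG, Thesit / Reagent: TMR-labelled reporter peptide T*-PRC34 bound in PDZ groove / Compound dosing: single point, 20 µM / Schedule: 1 h incubation at room temperature before polarization reading / Technique: fluorescence polarization (mP) / Benchmarks: unlabelled peptide, DMSO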
# PKA-R2B act: activates the human PKA-R2B holoenzyme complex; P22694+P31323; PKA-R2B holoenzyme dissociation, Cy5-IP20 fluorescence polarization; R2B truncated from residue 108, S112A mutant; 0% DMSO only, 100% 113 µM cGMP; activation, % at 11.4 µM; 0.079% of 340,000 active;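 active means activation above a cutoff set at the mean over all compounds plus 3 SD, cut at about 18% in these data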;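 further: higher means more holoenzyme dissociation and a rise in polarization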
# Target sequence (P31323 whole entry, looked up, other chains not shown, the tested form may be a part): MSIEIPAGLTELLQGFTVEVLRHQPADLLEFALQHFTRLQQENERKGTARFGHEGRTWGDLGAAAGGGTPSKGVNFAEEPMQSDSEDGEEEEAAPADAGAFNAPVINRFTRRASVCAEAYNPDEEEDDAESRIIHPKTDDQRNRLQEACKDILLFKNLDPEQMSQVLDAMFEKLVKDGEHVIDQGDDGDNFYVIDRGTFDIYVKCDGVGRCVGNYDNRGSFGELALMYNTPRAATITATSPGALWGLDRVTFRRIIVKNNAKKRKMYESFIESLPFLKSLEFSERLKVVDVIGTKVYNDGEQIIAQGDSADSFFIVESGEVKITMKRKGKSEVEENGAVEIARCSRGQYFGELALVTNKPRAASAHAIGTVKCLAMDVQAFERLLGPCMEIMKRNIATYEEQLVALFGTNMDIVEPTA
# PKA-R1A act: activators of PKA-R1A complex. 0.083% of 340,000 active. P00514+P68181. PKA-R1A dissociation, Cy5-IP20 fluorescence polarization; scaled: DMSO 0%, 113 µM cGMP 100%. activation, % at 11.4 µM;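 active means percent activation above the mean of all tested compounds plus 3 SD, cut at about 19% in these data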;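 further: higher means more PKAc released from R1A so a rise in polarization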
# NTR1 ag: NTR1 (human) agonism; NTR1-U2OS beta-arrestin-GFP spot imaging, agonist mode; 0.17% of 330,000 active; activation, % at 20 µM;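 active means activation at or above 40% of the spot to cytoplasm intensity ratio, with at least 20 cells analyzed; inconclusive means wells under 20 cells, flagged as cytotoxic or low count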;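 further: 0% = DMSO without peptide and 100% = 100 nM NTR1 peptide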
# CAL PDZ FP-2: inhibitors of human CAL PDZ peptide binding; inhibition, % at 24.9 µM; AID 602252; purified CAL PDZ, TMR-peptide fluorescence polarization, 1 h; 0.92% of 300,000 active; Q9HD26;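 active means mean inhibition of at least 30% with at least half of replicates also reaching 30%; inconclusive means no clear call, values can overlap the other calls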;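 further: 0% = DMSO neutral control and 100% = excess unlabeled competitor peptide PRC23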
# dFosB act-2: delta FosB (mouse) homodimer activation; AID 588690; activation, % at 24.9 µM; 2,400 tested, under 10 active; purified delta FosB, TAMRA-CDK5 oligo fluorescence polarization; normalised: neutral wells 0, positive control 100; shares compounds with dFosB act-1;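 active means highest replicate activation at or above 34% and every replicate reaching that threshold; inconclusive means meets only one of the two criteria; inactive means meets neither criterion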;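 further: higher polarization means more probe DNA bound by delta FosB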
# * marks the source's active call; other numbers are inactive results; ? = inconclusive; . = no result given.
SMILES,dFosB act-1,CAL PDZ FP-1,PKA-R2B act,PKA-R1A act,NTR1 ag,CAL PDZ FP-2,dFosB act-2
Cc1ccc(S(=O)(=O)c2c[nH]c3cc4c(cc3c2=O)OCO4)cc1,.,.,.,.,1.2,.,.
Cc1ccc2nc(-c3ccc(SCC(=O)Nc4nnc(C)s4)nc3)[nH]c2c1,71.6*,-1.6,10.3,3.7,14.0,-2.1,2.4
CC(C)(C)c1ccc(/C=C/C(=O)c2ccc(NC3=NCCCS3)cc2)cc1,31.0*,-1.8,1.4,-13.2,7.7,-2.9,-1.6
CCOc1ccccc1NC(=O)CCNS(=O)(=O)c1cccc2nonc12,-2.7,-2.1,16.1,-2.8,-1.6,-2.1,.
O=C(c1cc2ccccc2o1)N1CCN(S(=O)(=O)c2ccc(F)c(F)c2F)CC1,33.2*,1.1,5.1,-2.3,6.8,.,-1.1
CC(=O)Nc1cccc(NC(=O)CCN2C(=O)c3ccccc3S2(=O)=O)c1,-9.1,-2.7,-1.0,-3.0,2.5,-0.1,.
Cc1ccc(S(=O)(=O)c2cn(CC(=O)Nc3ccccc3)c3ccc(F)cc3c2=O)cc1,29.5*,-1.2,-9.8,5.3,7.1,.,1.8
CCCCNS(=O)(=O)c1ccc(NC(=O)C2c3ccccc3Oc3ccccc32)cc1,44.0*,0.4,14.2,-8.3,19.4,-2.9,-4.4
COc1ccccc1OCCNC(=O)C(CCSC)NS(=O)(=O)c1ccccc1F (centres undefined),-5.9,1.0,4.8,-3.4,-2.1,-6.0,.
CC(C)(C)[C@H]1COC(=O)CCC/C=C/C[C@H](CC(=O)N(CCO)Cc2ccccc2)C(=O)N1,-2.6,-0.1,-5.9,0.1,-0.2,-3.0,.
O=C(CCNS(=O)(=O)c1ccc(Br)cc1)NC1CCC(O)CC1 (centres undefined),-2.5,-0.4,-0.4,0.7,-1.7,4.3,.
Nc1nc(N)c2c(ccc3nccc32)[nH]1,35.7*,-2.0,-17.5,4.5,2.3,-4.4,-6.8
Cc1ccsc1/C=N/NC(=O)c1nnn(-c2nonc2N)c1CSc1ccccc1,18.0*,-1.1,-7.0,-0.1,4.6,-0.6,1.5
O=C(Nc1nc(-c2ccccc2)cs1)C1CCCCN1S(=O)(=O)c1ccc(Cl)cc1 (centres undefined),-12.6,-2.2,-9.4,-7.9,17.0,.,.
Cc1nc(C)c(C(=O)N2CCCC(CCC(=O)NCc3ccc(F)c(F)c3)C2)s1 (centres undefined),-11.7,-1.9,-0.2,10.8,0.4,.,.
Cc1cccc(NC(=O)CCCN=C2NS(=O)(=O)c3ccccc32)c1C,1.1,-0.3,-6.1,-22.1,0.1,7.6,.
Cc1ccc(-c2nc(NC(=O)CSc3nnc(C)s3)ns2)cc1,26.5*,-0.7,9.1,-7.3,0.8,1.7,-9.5
COc1ccc(-c2cc(C(=O)N(C)Cc3ccc(F)cc3)c3ccccc3n2)cc1OC,-8.5,-1.6,-1.8,-6.3,2.4,-4.3,.
COc1ccc(NC(=O)Cn2cc(C(=O)c3ccco3)c3ccccc32)cc1,45.0*,-3.1,3.1,-3.5,-1.9,-4.5,1.8
C#CCn1c(=NC(=O)c2ccc(S(=O)(=O)N3CCc4ccccc4C3)cc2)sc2cc(S(N)(=O)=O)ccc21,51.3*,-0.2,-0.8,-1.6,8.0,.,2.6
O=C(c1ccc(F)cc1)n1c(NCc2ccccc2)n[nH]c1=S,35.1*,-1.3,7.0,-4.5,0.5,2.7,-2.0
Cc1ccc(S(=O)(=O)N2CCN(S(=O)(=O)c3c(C)n[nH]c3C)CC2)cc1C,32.4*,0.6,5.5,-5.9,3.1,-5.1,-0.5
Nc1nonc1-c1nc2ccccc2n1CC(=O)N/N=C\c1ccc(-c2ccc(Cl)cc2)o1,34.7*,.,6.2,5.5,5.3,-2.0,-6.9
Nc1ccc(S(=O)(=O)Nc2nccc(/C=C/c3ccccc3F)n2)cc1,25.9*,-1.3,.,.,0.4,-3.5,2.6
CCc1noc(C)c1C(=O)N(CC)CC(=O)NCc1ccc(Cl)cc1,-5.1,0.2,-3.0,-8.1,-0.2,-0.5,.
SMILES,dFosB act-1,CAL PDZ FP-1,PKA-R2B act,PKA-R1A act,NTR1 ag,CAL PDZ FP-2,dFosB act-2
CCOc1ccc(C(=O)N/N=C/c2cc([N+](=O)[O-])cs2)cc1,21.2*,-0.8,-5.2,-9.8,-1.0,.,-7.5
CCOc1ccc(CCNC(=O)Cn2c(-c3nonc3N)nc3ccccc32)cc1OCC,23.7*,-2.6,-9.0,14.7,0.7,0.6,-0.8
COc1ccc(CNC(=O)CSc2nc(SC)ns2)cc1,0.8,2.1,-16.9,6.2,0.5,10.4,.
CCOc1ccc(NC(=O)c2ccc(N3CC4CC(C3)c3cccc(=O)n3C4)c(NC(=O)c3ccncc3)c2)cc1 (centres undefined),-2.1,-4.0,6.7,8.7,0.6,1.8,.
CN([C@@H](Cc1ccc(OS(=O)(=O)c2cccc3cnccc23)cc1)C(=O)N1CCN(c2ccccc2)CC1)S(=O)(=O)c1cccc2cnccc12,20.5*,-0.9,-8.3,-8.1,2.8,-2.2,1.8
COc1cc2ccccc2cc1C(=O)N(CCN(C)C)c1nc2ccc(C)cc2s1,40.3*,-4.6,-9.4,-4.6,1.9,-3.7,2.0
COc1ccc(C)cc1NC(=O)Nc1ccc2c(c1)CCC2,23.4*,-1.5,-10.3,-11.2,4.2,-3.1,0.9
COCC#Cc1ccc2c(c1)O[C@@H](CN(C)C(=O)Nc1ccc(OC)cc1)[C@H](C)CN([C@H](C)CO)S2(=O)=O,.,.,-0.1,-13.7,.,.,.
CCOc1ccc(-c2nnc3ccc(SCC(=O)Nc4nc5ccc(C)cc5s4)nn23)cc1,41.6*,-0.6,-8.6,-7.2,4.1,0.2,-0.3
NS(=O)(=O)c1ccc(CCNCC(=O)NCc2ccccc2Cl)cc1,-9.7,-3.6,1.9,-0.7,-1.1,6.0,.
C=CCn1c(SCC(=O)Nc2sccc2C#N)nc2sc(C)c(C)c2c1=O,22.9*,-3.0,1.2,-9.9,-1.1,-1.6,-6.0
C#CCCc1ccccc1/C=[N+](/C)[O-],2.6,-5.6,-1.3,-3.0,-1.2,2.8,.
O=C(COC(=O)c1cccnc1SCC(=O)NCc1ccccc1)NCc1ccccc1,0.7,0.7,3.6,2.1,-1.5,-2.6,.
Cc1ccc(/C=N/NC(=O)c2cc3c(s2)CCCC3)o1,-0.3,0.1,-0.4,-2.7,-1.9,0.2,.
N#CCC(=O)N/N=C/c1ccc(N2N=C(c3ccccc3)CC2c2ccccc2)cc1 (centres undefined),1.5,-0.5,-7.4,-5.4,1.3,-1.2,.
